The values that follow come from ChEMBL document CHEMBL3576843, “Neopetrocyclamines A and B, polycyclic diamine alkaloids from the sponge Neopetrosia cf exigua” (2015).

Where only a bound is given, the exact number is not on record here.

Common to all, as to assay type: functional
The test system of one experiment is SF-295. In words: Cytotoxicity against human SF295 cells after 48 hrs by XTT assay. As to conditions: SF-295, 48 h. An outline of the steps: (§1)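 Cells seeded at 5000/well in medium lacking phenol red and antibiotics, allowed 60 min to attach, then compound dilutions or DMSO solvent control added. Incubated 48 h with compound; viability measured by XTT proliferation assay per kit protocol; growth inhibition expressed as GI50.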
A general note: Tetrazolium assays rely on reduction of a dye to a coloured formazan, in cell work by metabolically active cells.

Another experiment concerns A498. In words: Cytotoxicity against human A498 cells after 48 hrs by XTT assay. As to conditions: A498, 48 h. An outline of the steps:
as §1

The next experiment has as its system UO-31. In words: Cytotoxicity against human UO31 cells after 48 hrs by XTT assay. As to conditions: UO-31, 48 h. An outline of the steps: as §1

With `C1=C/[C@H]2[C@@H]3CCCC[C@H]3C[C@H]2NCCCN[C@@H]2C[C@@H]3CCCC[C@H]3[C@@H]2/C=C/1`, the GI50 with SF-295 is 0.8 µM; in the experiment with A498, 2.9 µM; in the experiment on UO-31, 3 µM.

In the case of `C1=C[C@H]2/C=C/CCCCC/C=C\CCN3C=[N+](CCC3)C[C@H]2[C@@H]2CCCC[C@@H]12`, the GI50 with SF-295, in the experiment on A498 and in the experiment with UO-31 was greater than 20 µM each time.

Turning to `C1=C[C@H]2/C=C/CCCCC/C=C\CCNCCCNC[C@H]2[C@@H]2CCCC[C@@H]12`, the GI50 in the experiment with SF-295, with A498 and in the experiment on UO-31 was greater than 20 µM in each case.

On to `C1=C/[C@H]2[C@@H]3CCCC[C@H]3C[C@@H]2NCCCN[C@@H]2C[C@@H]3CCCC[C@H]3[C@@H]2/C=C/1` [HALICLONADIAMINE], for which the GI50 was determined as 6.3 µM in the experiment with SF-295, 5.9 µM in the experiment with A498 and 8 µM with UO-31.

For orientation: GI50 means the concentration at which growth is held to half of that of the control. Higher therefore signals lower sensitivity of the cells.
